Assay results: ChEMBL document CHEMBL4765303, “Synthesis and evaluation of butein derivatives for in vitro and in vivo inflammatory response suppression in lymphedema” (Eur J Med Chem, 2020)
In brackets after ≈: the same amount, converted by molar mass. Blank lines part the entries; values can stand above or below the compound they belong to. Activity calls are given as the source filed them. The calls are words filed in the database; no cut-off is given here.

Columns and labels:
[1] = Inhibition of LPS stimulated TNF alpha production in Balb/c mouse peritoneal macrophages at 20 uM measured by ELISA plate reader method; format: functional; conditions: Macrophage
In short: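 Thioglycollate-elicited peritoneal exudate cells from male Balb/c mice, adherent fraction after overnight plating at 37 °C. Cells stimulated with 100 ng/mL LPS for 24 h with compound at 20 µM. Supernatant TNF-α measured by ELISA. Mean ± SD, n = 3.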

[2] = Inhibition of LPS stimulated TNF alpha production in Balb/c mouse peritoneal macrophages measured by ELISA plate reader method; format: functional; conditions: Macrophage
[3] = Metabolic stability in mouse liver microsomes assessed as percentage of compound remaining after 30 mins; format: ADME, Microsome; conditions: read-out: Stabilty
In short: (§1)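 Phase I stability in liver microsomes from mouse, rat and human. Percent of compound remaining measured 30 min after reaction. Buspirone included as a control metabolized in Phase I.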

[4] = Metabolic stability in rat liver microsomes assessed as percentage of compound remaining after 30 mins; format: ADME, Microsome; conditions: read-out: Stabilty; in short: as §1
[5] = Metabolic stability in human liver microsomes assessed as percentage of compound remaining after 30 mins; format: ADME, Microsome; conditions: read-out: Stabilty; in short: as §1
[6] = Dissociation constant, pKa of compound; format: physicochemical
[7] = Kinetic solubility of compound in water; format: physicochemical; conditions: read-out: Kinetic_solubility
[8] = Tmax in CD-1 mouse at 1 mg/kg, iv measured upto 1440 mins by LC/MS/MS analysis; format: ADME, organism-based; conditions: in vivo
In short: (§2)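 Male CD-1 mice, 5 weeks old, dosed once, either by tail vein at 1 mg/kg or orally at 20 mg/kg or 100 mg/kg. Plasma levels give Cmax, Tmax and AUC. Values are mean ± SD from three mice. A prodrug is quantified through its main metabolite, the parent compound (LOQ <1 ng/mL).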

[9] = Tmax in CD-1 mouse at 20 mg/kg, po measured upto 1440 mins by LC/MS/MS analysis; format: ADME, organism-based; conditions: in vivo; in short: as §2
[10] = Tmax in CD-1 mouse at 100 mg/kg, po measured upto 1440 mins by LC/MS/MS analysis; format: ADME, organism-based; conditions: in vivo; in short: as §2
[11] = Cmax in CD-1 mouse at 1 mg/kg, iv measured upto 1440 mins by LC/MS/MS analysis; format: ADME, organism-based; design: route intravenous, dose 1 mg/kg, time <=1440; conditions: in vivo; in short: as §2
[12] = Cmax in CD-1 mouse at 20 mg/kg, po measured upto 1440 mins by LC/MS/MS analysis; format: ADME, organism-based; design: route oral, dose 20 mg/kg, time <=1440; conditions: in vivo; in short: as §2
[13] = Cmax in CD-1 mouse at 100 mg/kg, po measured upto 1440 mins by LC/MS/MS analysis; format: ADME, organism-based; design: route oral, dose 100 mg/kg, time <=1440; conditions: in vivo; in short: as §2
[14] = AUC (0 to infinity) in CD-1 mouse at 1 mg/kg, iv measured upto 1440 mins by LC/MS/MS analysis; format: ADME, organism-based; design: route intravenous, dose 1 mg/kg, time <=1440; conditions: in vivo, 24 h; in short: as §2
[15] = AUC (0 to infinity) in CD-1 mouse at 20 mg/kg, po measured upto 1440 mins by LC/MS/MS analysis; format: ADME, organism-based; design: route oral, dose 20 mg/kg, time <=1440; conditions: in vivo, 24 h; in short: as §2
[16] = AUC (0 to infinity) in CD-1 mouse at 100 mg/kg, po measured upto 1440 mins by LC/MS/MS analysis; format: ADME, organism-based; design: route oral, dose 100 mg/kg, time <=1440; conditions: in vivo; in short: as §2
Mus musculus [17] = assay: Antiinflammatory activity in orally dosed surgical-induced lymphedema ICR mouse model assessed as reduction in lymphedema volume administered for 7 days before surgery and measured 7 days after surgery relative to control; format: functional; conditions: time 14 day
In short: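 Lymphedema induced in the right lower limb of anesthetized male ICR mice by removing the superficial inguinal, popliteal and deep inguinal lymph nodes and a femoral lymphatic vessel, with limited cautery. Oral dosing at 100 mg/kg/day started 7 days before surgery and continued every 2 days afterwards. Limb volume measured by caliper on day 7 by blinded observers and compared with vehicle.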

Mus musculus [18] = assay: Antiinflammatory activity in orally dosed surgical-induced lymphedema ICR mouse model assessed as reduction in neutrophil infiltration administered for 7 days before surgery and measured 7 days after surgery; format: functional, organism-based; conditions: time 14.0 day
In short: (§3)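 Surgical lymphedema model in male ICR mice with oral pretreatment starting 7 days before surgery. Right hind-limb tissue taken 15–25 mm distal on day 7 post-surgery and H&E-stained to assess dermal tissue and neutrophils. Groups: normal, vehicle, treated.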

Mus musculus [19] = assay: Antiinflammatory activity in orally dosed surgical-induced lymphedema ICR mouse model assessed as reduction in dermal layer lymphedema tissue administered for 7 days before surgery and measured 7 days after surgery; format: functional, organism-based; conditions: time 14.0 day; in short: as §3
Mus musculus [20] = assay: Antiinflammatory activity in orally dosed surgical-induced lymphedema ICR mouse model assessed as reduction in TNF-alpha mRNA expression administered 7 days before surgery and measured 7 days after surgery by RT-PCR analysis; format: functional, organism-based; conditions: time 14.0 day
Mus musculus [21] = assay: Antiinflammatory activity in orally dosed surgical-induced lymphedema ICR mouse model assessed as reduction in PPARgamma expression administered 7 days before surgery and measured 7 days after surgery by Western blot analysis; format: functional, organism-based; conditions: time 14.0 day
Mus musculus [22] = assay: Antiinflammatory activity in orally dosed surgical-induced lymphedema ICR mouse model assessed as reduction in PPARgamma expression administered 7 days before surgery and measured 7 days after surgery by immunofluorescence analysis; format: functional, organism-based; conditions: time 14.0 day
In short: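 Surgical lymphedema in male ICR mice with oral pretreatment. Limb tissue harvested on day 7 post-surgery. Sections immunostained with anti-mouse PPARγ, Alexa Fluor 488 secondary and DAPI, then examined by fluorescence microscopy.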

Mus musculus [23] = assay: Antiinflammatory activity in orally dosed surgical-induced lymphedema ICR mouse model assessed as reduction in Fabp4 administered 7 days before surgery and measured 7 days after surgery by Western blot analysis; format: functional, organism-based; conditions: time 14.0 day
Mus musculus [24] = assay: Antiinflammatory activity in orally dosed surgical-induced lymphedema ICR mouse model assessed as reduction in PPARgamma mRNA expression administered 7 days before surgery and measured 7 days after surgery by RT-PCR analysis; format: functional, organism-based; conditions: time 14.0 day
Mus musculus [25] = assay: Antiinflammatory activity in orally dosed surgical-induced lymphedema ICR mouse model assessed as reduction in Fabp4 mRNA expression administered 7 days before surgery and measured 7 days after surgery by RT-PCR analysis; format: functional, organism-based; conditions: time 14.0 day
Mus musculus [26] = assay: Antiinflammatory activity in orally dosed surgical-induced lymphedema ICR mouse model assessed as reduction in TNF-alpha expression administered 7 days before surgery and measured 7 days after surgery; conditions: time 14.0 day
[27] = Oral bioavailability in CD-1 mouse at 20 mg/kg measured upto 1440 mins by LC/MS/MS analysis; format: ADME, organism-based; conditions: in vivo, 24 h
In short: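 Male CD-1 mice (5 weeks) dosed orally at 20 mg/kg, with a 1 mg/kg tail-vein reference group. Bioavailability calculated as (AUCpo/AUCiv) × 100. Mean ± SD, three mice.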

SMILES: O=C(/C=C/c1ccc(O)c(O)c1)c1ccc(O)cc1O [BUTEIN]
inhibition at 20 µM [1]: 20% | IC50 [2]: 43.3 µM | remaining at 0.5 h [3]: 9.93% | remaining at 0.5 h [4]: 18.1% | remaining at 0.5 h [5]: 61.6% | pKa [6]: 7.96 | solubility kinetic [7]: 21 µg/mL (≈ 77.1 µM) | Tmax [8]: 6 min | Tmax [9]: 18 min | Tmax [10]: 18 min | Cmax [11]: 41 ng/mL | Cmax [12]: 43 ng/mL | Cmax [13]: 601 ng/mL | AUC [14]: 6.7 ng·h/mL | AUC [15]: 21 ng·h/mL | AUC(0-inf) ([16]; CD-1, mouse): 251 ng·h/mL | inhibition (INH) (Mus musculus [17]): 52% | inhibition (Mus musculus [18]): Active | inhibition (Mus musculus [19]): Active | inhibition (Mus musculus [20]): Active | inhibition (Mus musculus [21]): Active | inhibition (Mus musculus [22]): Active | inhibition (Mus musculus [23]): Active | inhibition (Mus musculus [24]): Active | inhibition (Mus musculus [25]): Active | inhibition (Mus musculus [26]): Active

SMILES: O=C(Oc1cc(O)ccc1C(=O)/C=C/c1ccc(O)c(O)c1)c1ccc(Cl)cc1
IC50 [2]: 17.9 µM

SMILES: COc1ccc(C(=O)Oc2cc(O)ccc2C(=O)/C=C/c2ccc(O)c(O)c2)cc1
IC50 [2]: 20.8 µM

SMILES: O=C1CC2(CCCC2)CC(=O)N1CCCCN1CCN(c2ncccn2)CC1 [BUSPIRONE]
remaining at 0.5 h [3]: 0.0183% | remaining at 0.5 h [4]: 0.0928% | remaining at 0.5 h [5]: 4.7%

SMILES: O=C(Oc1cc(O)ccc1C(=O)/C=C/c1ccc(O)c(O)c1)c1ccccc1
inhibition at 20 µM [1]: 51% | IC50 [2]: 14.6 µM | remaining at 0.5 h [3]: 4% | remaining at 0.5 h [4]: 7% | remaining at 0.5 h [5]: 2% | pKa [6]: 3.38 | solubility kinetic [7]: 136 µg/mL (≈ 361 µM) | Tmax [8]: 12 min | Tmax [9]: 24 min | Tmax [10]: 24 min | Cmax [11]: 110 ng/mL | Cmax [12]: 83 ng/mL | Cmax [13]: 1600 ng/mL | AUC [14]: 163 ng·h/mL | AUC [15]: 141 ng·h/mL | AUC ([16]; mouse, 24 h): 1224 ng·h/mL | inhibition (INH) (Mus musculus [17]): 70% | inhibition (Mus musculus [18]): Active | inhibition (Mus musculus [19]): Active | inhibition (Mus musculus [20]): Active | inhibition (Mus musculus [21]): Active | inhibition (Mus musculus [22]): Active | inhibition (Mus musculus [23]): Active | F [27]: 4% | inhibition (Mus musculus [24]): Active | inhibition (Mus musculus [25]): Active | inhibition (Mus musculus [26]): Active

SMILES: CC(C)Oc1cc(O)ccc1C(=O)/C=C/c1ccc(O)c(O)c1
inhibition at 20 µM [1]: 64%

SMILES: O=C(/C=C/c1ccc(O)c(O)c1)c1ccc(O)cc1F
inhibition at 20 µM [1]: 32%

SMILES: CC(=O)Oc1ccc(C(=O)/C=C/c2ccc(OC(C)=O)c(OC(C)=O)c2)c(OC(C)=O)c1
inhibition at 20 µM [1]: 73% | IC50 [2]: 12.8 µM

SMILES: O=C(/C=C/c1ccc(F)c(O)c1)c1ccc(O)cc1O
inhibition at 20 µM [1]: 22%

Continued, in another order:

IC50 [2]: 18.6 µM
SMILES: Cc1ccc(C(=O)/C=C/c2ccc(O)c(O)c2)cc1
inhibition at 20 µM [1]: 61%

IC50 [2]: 48.4 µM
SMILES: Cc1cc(O)ccc1C(=O)/C=C/c1ccc(O)c(O)c1
inhibition at 20 µM [1]: 41%

IC50 [2]: 17.3 µM | remaining at 0.5 h [3]: 7.26% | remaining at 0.5 h [4]: 21.1% | remaining at 0.5 h [5]: 38% | pKa [6]: 9.23 | solubility kinetic [7]: 28 µg/mL (≈ 102 µM)
SMILES: O=C(/C=C/c1ccc(O)c(O)c1)c1ccc(Cl)cc1
inhibition at 20 µM [1]: 62% | inhibition (INH) (Mus musculus [17]): 53%

IC50 [2]: 18.9 µM
SMILES: Cc1ccc(C(=O)Oc2cc(O)ccc2C(=O)/C=C/c2ccc(O)c(O)c2)cc1
